The source of these data is PMC5460915 (Molecular pharmaceutics, 2015).

Data set [1] addresses NTR1 (NTR1-positive HT-29 cells) (Homo sapiens, UniProt P30989). The data set can be described thus: In vitro competitive cell binding assay against 125I-NT. As to conditions: as supported by the similar IC50 values.
Data set [2] has as its system NTR1-expressing HT-29 tumor. Briefly: Immunohistochemistry and fluorescence microscopy of HT-29 tumor sections. It counts as in vivo, mice bearing human HT-29 xenograft. The method in brief:
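Dye-conjugated test compound given i.v. to HT-29 xenograft mice, with or without a blocking dose of NT peptide. Tumors taken 4 h p.i., […], cut at 6 μm (cryostat, −25 °C) and fixed in ice-cold acetone for 15 min. Peroxidase quenched with 3% H2O2 in methanol, then blocked with 10% horse serum for 1 h at RT. Anti-CD31 with labelled secondary (1:200), DAPI 2 μg/mL for 20 min at 37 °C. Confocal imaging, 40× objective.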

Data set [3] is described as follows: In vitro stability in PBS. Type of data set: physicochemical. As to conditions: PBS (1×), 37 MBq/mL, radio-HPLC. The method in brief:
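64Cu-labelled test compound HPLC-purified, solvent evaporated and taken up in 1× PBS at 37 MBq/mL. Radiochemical purity by radio-HPLC at 30 min, 2 h and 6 h of incubation.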

Data set [4] concerns NTR1-positive HT-29 tumor. The data set can be described thus: Small animal PET imaging in HT-29 xenograft mice. Type of data set: in vivo, human HT-29 xenograft in male athymic mice (BALB/c nu/nu). The method in brief: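 Xenografts were HT-29 cells, 1 × 10^6 per 0.1 mL s.c. in the shoulder, tumors ≥3 mm. Radioligand labelled with 64CuCl2 in NH4OAc pH 5.5 at 37 °C for 60 min, HPLC-purified, in PBS (about 10.2 GBq/μmol). About 3.7 MBq via tail vein, n = 3/group; blocking group co-given 100 μg unlabelled NT. PET at 1 and 4 h p.i. ROI counts/g/min (1 g/mL density assumed) divided by injected dose gave %ID/g.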

A short description of data set [5]: Biodistribution in nude mice bearing HT-29 tumor. As to conditions: for tissue uptake at 4 h: male, athymic nude BALB/c nu/nu, mouse, total radioactivity. It counts as in vivo, nude mice bearing HT-29 xenograft. The method in brief: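 HT-29 cells (McCoy's 5A, 10% FBS, 37 °C, 5% CO2; trypsin-EDTA at 80% confluence) at 1 × 10^6 per 0.1 mL s.c. in the shoulder of 4–6-wk male BALB/c nu/nu mice, used at ≥3 mm tumor diameter. 3.7 MBq 64Cu-labelled test compound (HPLC-purified, in PBS) given. Mice killed under inhalation anesthesia 4 h p.i.; tissues weighed and gamma-counted. Group mean %ID/g ± SD.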

Data set [6] has as its system NTR1-positive HT-29 tumor. The data set can be described thus: In vivo near-infrared fluorescence imaging. Set-up: species or system mice bearing human HT-29 xenograft. Conditions: 1.5 nmol i.v., 1 and 4 h p.i., Cy5.5 filter set.
In data set [7] the test system is NTR1-positive HT-29 tumor. Briefly: Ex vivo near-infrared fluorescence imaging of tumors and organs. It counts as in vivo, mice bearing human HT-29 xenograft.

NTR1 (NTR1-positive HT-29 cells), sequence (P30989 whole entry): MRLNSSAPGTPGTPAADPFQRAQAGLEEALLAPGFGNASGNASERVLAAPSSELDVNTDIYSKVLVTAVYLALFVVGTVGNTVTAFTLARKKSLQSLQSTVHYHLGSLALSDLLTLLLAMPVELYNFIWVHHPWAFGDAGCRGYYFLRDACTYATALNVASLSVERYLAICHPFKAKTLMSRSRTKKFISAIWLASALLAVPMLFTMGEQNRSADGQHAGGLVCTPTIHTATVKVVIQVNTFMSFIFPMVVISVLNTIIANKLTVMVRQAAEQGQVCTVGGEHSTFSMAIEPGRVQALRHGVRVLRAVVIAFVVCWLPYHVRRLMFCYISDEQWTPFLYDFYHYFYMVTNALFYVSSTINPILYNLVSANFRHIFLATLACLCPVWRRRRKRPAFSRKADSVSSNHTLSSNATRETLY

Consider `CC[C@H](C)[C@H](NC(=O)[C@H](Cc1ccc(O)cc1)NC(=O)[C@@H]1CCCN1C(=O)[C@H](CCCNC(=N)N)NC(=O)[C@H](CCCNC(=N)N)NC(=O)[C@@H]1CCCN1C(=O)[C@H](CCCCN)NC(=O)[C@H](CSC1CC(=O)N(CCNC(=O)CCCCC[N+]2=C(C=CC=CC=C3N(CC)c4ccc5c(S(=O)(=O)O)cc(S(=O)(=O)[O-])cc5c4C3(C)C)C(C)(C)c3c2ccc2c(S(=O)(=O)O)cc(S(=O)(=O)O)cc32)C1=O)NC(=O)CN1CCN(CC(=O)O)CCN(CC(=O)O)CCN(CC(=O)O)CC1)C(=O)N[C@@H](CC(C)C)C(=O)O` (stereo partly drawn) [DOTA-NT-Cy5.5], for which the “binding affinity compared between DOTA-NT-Cy5.5 and NT (in words)” value in data set [1] is given as “not significantly different”. Further, in data set [2] (4 h p.i., with blocking dose of NT peptide vs without), the “fluorescent signal in tumors of blocking animals (in words)” value was “very weak fluorescent signals”. In addition, the “specific binding in HT-29 tumor (in words)” value in data set [2] (FL microscope, coinjected Cys-NT peptide) is “tumor localization was clearly inhibited by coinjected Cys-NT peptide”.

As for `CC[C@H](C)[C@H](NC(=O)[C@H](Cc1ccc(O)cc1)NC(=O)[C@@H]1CCCN1C(=O)[C@H](CCCNC(=N)N)NC(=O)[C@H](CCCNC(=N)N)NC(=O)[C@@H]1CCCN1C(=O)[C@H](CCCCN)NC(=O)[C@H](CSC1CC(=O)N(CCNC(=O)CCCCC[N+]2=C(C=CC=CC=C3N(CC)c4ccc5c(S(=O)(=O)O)cc(S(=O)(=O)[O-])cc5c4C3(C)C)C(C)(C)c3c2ccc2c(S(=O)(=O)O)cc(S(=O)(=O)O)cc32)C1=O)NC(=O)CN1CCN(CC(=O)O)CCN(CC(=O)O)CCN(CC(=O)O)CC1)C(=O)N[C@@H](CC(C)C)C(=O)O` (stereo partly drawn) [^64Cu-DOTA-NT-Cy5.5, metal not drawn], the radiochemical purity entry is on record as “greater than 98.9%” in data set [3] (30 min after incubation), over 96.9% in data set [3] (2 h after incubation) and over 90.8% in data set [3] (6 h after incubation). For the same compound, the tumor uptake in data set [4] (PET ROI, HT-29 xenograft, 1 h p.i., ~3.7 MBq tail vein, n = 3/group, mean ± SD) came out at 1.91 ± 0.22 %ID/g. The “inhibition of tumor uptake by nonradioactive Cys-NT (in words)” value in data set [4] (blocking experiment, P < 0.05, all time points (Figures 3 and 5: PET and fluorescence)) was “nonradioactive Cys-NT peptide significantly (P < 0.05) inhibited the tumor uptake”. In addition, in data set [4] (liver, kidneys, muscle, with vs without 100 μg unlabeled NT), the “uptake in normal organs, blocked vs unblocked (in words)” value was “no significant difference in most of the normal organs”. Further, the tumor-to-muscle ratio in data set [5] (4 h p.i., based on biodistribution, HT-29 xenograft, mean ± SD) is recorded as 17.44 ± 3.25. For the same compound, the “tumor uptake relative to liver, PET and biodistribution (in words)” value in data set [5] (HT-29 tumor vs liver, PET imaging and biodistribution) is “HT-29 tumor has lower uptake than liver”. Moreover, the “muscle, lung, and heart uptake (in words)” value in data set [5] (biodistribution, 4 h p.i., 3.7 MBq) is “The muscle, lung, and heart had relatively low uptake”. Also, the tissue uptake at 4 h in data set [5] (kidney, 3.7 MBq) is 14.2 ± 1.33 %ID/g; in data set [5] (liver, 3.7 MBq), 4.63 ± 0.74 %ID/g. Moreover, the “tumor fluorescence signal in vivo (in words)” value in data set [6] is given as “the HT-29 tumor lit up at all the time points examined”. Further, in data set [7] (HT-29 tumor vs liver, optical imaging), the “tumor uptake relative to liver, optical imaging (in words)” value is “higher tumor uptake than liver”. The “tumor to muscle contrast (in words)” value in data set [7] (PET and ex vivo fluorescence, 4 h p.i.) was “both PET and fluorescence gave good tumor to muscle contrast”. For the same compound, the “organs with high probe uptake (in words)” value in data set [7] (ex vivo fluorescence, 1.5 nmol i.v., 4 h p.i.) was “The tumor, liver, and kidneys are three motifs that showed high probe uptake”.
